Measurements from ChEMBL document CHEMBL3792280, “Design and synthesis of novel quinoxaline derivatives as potential candidates for treatment of multidrug-resistant and latent tuberculosis” (Bioorg Med Chem Lett, 2016).
≈ marks a conversion by molar mass, not a printed value.

Columns and labels:
[1] = tested on: Mycobacterium tuberculosis; assay: Antimicrobial activity against Mycobacterium tuberculosis H37Rv ATCC 27294 incubated for 7 days by BacTiter-Glo cell viability assay; format: functional, organism-based; conditions: for MIC: H37Rv ATCC 27294, 168 h; for IC50 / IC90: H37Rv ATCC 27294, BacTiter-Glo, 168 h
[2] = tested on: Mycobacterium tuberculosis; assay: Antimicrobial activity against Mycobacterium tuberculosis H37Rv ATCC 27294 infected in mouse J774 cells assessed as log reduction in bacterial burden at 10 times lower MIC measured 7 days postinfection relative to rifampicin; format: functional
In short: (§1)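 Macrophages infected with H37Rv and treated at three concentrations 10-fold apart, chosen from the primary-screen H37Rv data. The middle concentration brackets the reported MIC, with the others ten-fold below and ten-fold above it. Read-out is log-reduction of intracellular bacterial burden.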

[3] = tested on: Mycobacterium tuberculosis; assay: Antimicrobial activity against Mycobacterium tuberculosis H37Rv ATCC 27294 infected in mouse J774 cells assessed as growth inhibition at 10 times lower MIC measured 7 days postinfection; format: functional; in short: as §1
J774 [4] = assay: Cytotoxicity against mouse J774 cells assessed as cell viability at 10 times MIC by MTT assay relative to control; format: cell-based
J774 [5] = assay: Cytotoxicity against mouse J774 cells assessed as cell viability at 10 times lower MIC by MTT assay relative to control; format: cell-based
J774 [6] = assay: Cytotoxicity against mouse J774 cells assessed as cell viability at MIC by MTT assay relative to control; format: cell-based
[7] = tested on: Mycobacterium tuberculosis; assay: Antimicrobial activity against Mycobacterium tuberculosis H37Rv ATCC 27294 infected in mouse J774 cells assessed as log reduction in bacterial burden at 10 times lower MIC measured 7 days postinfection relative to control; format: functional; in short: as §1
[8] = tested on: Mycobacterium tuberculosis; assay: Antimicrobial activity against Mycobacterium tuberculosis H37Rv ATCC 27294 infected in mouse J774 cells assessed as log reduction in bacterial burden at 10 times MIC measured 7 days postinfection relative to control; format: functional; in short: as §1
[9] = tested on: Mycobacterium tuberculosis; assay: Antimicrobial activity against Mycobacterium tuberculosis H37Rv ATCC 27294 infected in mouse J774 cells assessed as log reduction in bacterial burden at MIC measured 7 days postinfection relative to control; format: functional; in short: as §1
[10] = tested on: Mycobacterium tuberculosis; assay: Antimicrobial activity against Mycobacterium tuberculosis H37Rv SRI 1345 assessed as growth inhibition at MIC after 7 days; format: functional
In short: (§2)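 MIC in µg/mL, retested on susceptible H37Rv (SRI 1345) in the same panel as single-drug-resistant strains: isoniazid-, rifampin- and ofloxacin-resistant. Percent inhibition recorded at the MIC concentration. Ratio taken as MIC H37Rv / MIC resistant strain.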

[11] = tested on: Mycobacterium tuberculosis; assay: Antimicrobial activity against Mycobacterium tuberculosis H37Rv SRI 1345 after 7 days; format: functional; conditions: H37Rv SRI 1345, 168 h; in short: as §2
[12] = tested on: Mycobacterium tuberculosis; assay: Antimicrobial activity against non-replicating Mycobacterium tuberculosis H37Rv SRI 1345 assessed as inhibition of visual growth incubated for 7 days under anaerobic condition by low oxygen recovery assay; format: functional; conditions: H37Rv SRI 1345, 168 h
[13] = tested on: Mycobacterium tuberculosis; assay: Antimicrobial activity against Mycobacterium tuberculosis H37Rv SRI 1345 assessed as inhibition of visual growth after 18 to 24 hrs; format: functional; conditions: read-out: MBC99.9
[14] = tested on: Mycobacterium tuberculosis; assay: Ratio of MBC for Mycobacterium tuberculosis H37Rv SRI 1345 to MIC for Mycobacterium tuberculosis H37Rv SRI 1345; format: functional
In short: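 MBC read from colony-forming unit counts; ratio computed as MBC / MIC against H37Rv.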

[15] = tested on: Mycobacterium tuberculosis; assay: Ratio of MIC for Mycobacterium tuberculosis H37Rv SRI 1345 to MIC for non-replicating Mycobacterium tuberculosis H37Rv SRI 1345; format: functional
In short: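 Non-replicating bacilli tested by Low Oxygen Recovery Assay (LORA); ratio computed as MIC H37Rv / LORA MIC.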

SMILES | MIC [1] [µM] | IC50 [1] [µM] | IC90 [1] [µM] | other results
O=C(c1ccc(F)cc1)c1c(C(F)(F)F)[n+]([O-])c2cc(Cl)c(Cl)cc2[n+]1[O-] | 6.2 (≈ 2.61 µg/mL) | 3.6 | 4.5 | 
Cc1c(C(=O)/C=C/c2ccccc2)[n+]([O-])c2ccccc2[n+]1[O-] | 12.5 (≈ 3.83 µg/mL) | 5.8 | 11.5 | 
Cc1c(C(=O)/C=C/c2ccc([N+](=O)[O-])s2)[n+]([O-])c2cc(Cl)ccc2[n+]1[O-] | 25 (≈ 9.79 µg/mL) | 7.3 | 13 | 
CC(=O)c1c(C(F)(F)F)[n+]([O-])c2cc(F)c(N3CCC(N4CCOCC4)CC3)cc2[n+]1[O-] | 12.5 (≈ 5.73 µg/mL) | 4 | 7.2 | 
O=C(c1ccc(F)cc1)c1c(C(F)(F)F)[n+]([O-])c2cc(F)c(F)cc2[n+]1[O-] | 12.5 (≈ 4.85 µg/mL) | 5.2 | 8 | 
Cc1c(C(=O)/C=C/c2ccc([N+](=O)[O-])s2)[n+]([O-])c2cc(Cl)c(Cl)cc2[n+]1[O-] |  | > 100 | > 100 | 
CC(=O)c1c(C(F)(F)F)[n+]([O-])c2cc(N3CCCCC3)c(N3CCCCC3)cc2[n+]1[O-] | 6.2 (≈ 2.72 µg/mL) | 2.2 | 4.6 | 
CC(=O)c1c(C(F)(F)F)[n+]([O-])c2cc(F)c(N3CCC(O)CC3)cc2[n+]1[O-] | 12.5 (≈ 4.87 µg/mL) | 5.4 | 10.7 | 
Cc1c(C(=O)/C=C/c2ccccc2)[n+]([O-])c2cc(Cl)ccc2[n+]1[O-] | 3.1 (≈ 1.06 µg/mL) | 1.5 | 1.7 | Log reduction in bacterial burden relative to rifampicin [2]: 3; growth inhibition (GI) [3]: >99%; Activity (J774 [4]): 26%; Activity (J774 [5]): 70%; Activity (J774 [6]): 81%; log reduction in bacterial burden [7]: 2.11; log reduction in bacterial burden [8]: 1.76; log reduction in bacterial burden [9]: 1.68; growth inhibition (GI) [10]: 80%
Cc1c(C(=O)/C=C/c2ccc([N+](=O)[O-])o2)[n+]([O-])c2ccccc2[n+]1[O-] | 25 (≈ 8.53 µg/mL) | 17.3 | 24.6 | 
Cc1c(C(=O)/C=C/c2ccc([N+](=O)[O-])s2)[n+]([O-])c2ccccc2[n+]1[O-] |  | > 100 | > 100 | 
O=C(c1ccc(F)cc1)c1c(C(F)(F)F)[n+]([O-])c2ccc(F)cc2[n+]1[O-] | 6.2 (≈ 2.3 µg/mL) | 3.1 | 4 | 
CCc1nc(N)nc(N)c1-c1ccc(Cl)cc1 [PYRIMETHAMINE] | 50 (≈ 12.4 µg/mL) | 23.6 | 36 | 
CCOC(=O)c1c(C(F)(F)F)nc2cc(Cl)c(N3CCOCC3)cc2[n+]1[O-] |  | > 100 | > 100 | 
CC[C@@H](CO)NCCN[C@@H](CC)CO [ETHAMBUTOL] | 6.2 (≈ 1.27 µg/mL) | 1.2 | 1.8 | 
CC(=O)c1c(C(F)(F)F)[n+]([O-])c2cc(F)c(N3CCCCC3)cc2[n+]1[O-] | 1.6 (≈ 0.597 µg/mL) | 1 | 1.5 | Log reduction in bacterial burden relative to rifampicin [2]: 3; growth inhibition (GI) [3]: >90%; MIC [11]: 1 µg/mL (≈ 2.68 µM); Activity (J774 [4]): 65%; MIC [12]: > 8 µg/mL; Activity (J774 [5]): 83%; Activity (J774 [6]): 53%; log reduction in bacterial burden [7]: 1.74; log reduction in bacterial burden [8]: 2.66; log reduction in bacterial burden [9]: 1.5; growth inhibition (GI) [10]: 78%
NNC(=O)c1ccncc1 [ISONIAZID] | 0.3 (≈ 0.0411 µg/mL) | 0.1 | 0.2 | 
COC(=O)c1c(C(F)(F)F)[n+]([O-])c2ccc(N3CCN(c4ccc(F)cc4)CC3)cc2[n+]1[O-] | 1.6 (≈ 0.746 µg/mL) | 0.5 | 0.8 | MBC [13]: 4 µg/mL (≈ 8.58 µM); Log reduction in bacterial burden relative to rifampicin [2]: 3; growth inhibition (GI) [3]: >90%; Ratio [14]: 2.6; MIC [11]: 1.5 µg/mL (≈ 3.22 µM); Activity (J774 [4]): 47%; MIC [12]: 0.375 µg/mL (≈ 0.804 µM); Activity (J774 [5]): 60%; Activity (J774 [6]): 64%; log reduction in bacterial burden [7]: 1.43; log reduction in bacterial burden [8]: 3.86; Ratio [15]: 4; log reduction in bacterial burden [9]: 1.41; growth inhibition (GI) [10]: 78%
Cc1ccc2c(c1)[n+]([O-])c(C(=O)/C=C/c1ccccc1)c(C)[n+]2[O-] | 25 (≈ 8.01 µg/mL) | 7.2 | 14.7 | 
NCC[C@H](O)C(=O)N[C@@H]1C[C@H](N)[C@@H](O[C@H]2O[C@H](CN)[C@@H](O)[C@H](O)[C@H]2O)[C@H](O)[C@H]1O[C@H]1O[C@H](CO)[C@@H](O)[C@H](N)[C@H]1O [AMIKACIN] | 0.2 (≈ 0.117 µg/mL) | 0.102 | 0.141 | 
O=C(c1ccc(F)cc1)c1c(C(F)(F)F)[n+]([O-])c2ccc(Cl)cc2[n+]1[O-] | 6.2 (≈ 2.4 µg/mL) | 3.7 | 4.5 | 
CC(=O)c1c(C(F)(F)F)nc2cc(F)c(N3CCSCC3)cc2[n+]1[O-] | 3.1 (≈ 1.16 µg/mL) | 1.3 | 1.8 | Log reduction in bacterial burden relative to rifampicin [2]: 3; growth inhibition (GI) [3]: >99%; MIC [11]: 0.75 µg/mL (≈ 2 µM); Activity (J774 [4]): 26%; MIC [12]: > 12 µg/mL; Activity (J774 [5]): 70%; Activity (J774 [6]): 81%; log reduction in bacterial burden [7]: 2.17; log reduction in bacterial burden [8]: 1.76; log reduction in bacterial burden [9]: 1.66; growth inhibition (GI) [10]: 51%
N[C@@H]1CONC1=O [CYCLOSERINE] | 50 (≈ 5.1 µg/mL) | 20.8 | 33.1 | 
O=C(c1ccco1)c1c(C(F)(F)F)nc2cc(Cl)c(N3CCOCC3)cc2[n+]1[O-] |  | > 100 | > 100 | 
Cc1c(C(=O)/C=C/c2ccc([N+](=O)[O-])o2)[n+]([O-])c2cc(Cl)ccc2[n+]1[O-] | 25 (≈ 9.39 µg/mL) | 13.5 | 20.8 | 
Cc1ccc2c(c1)[n+]([O-])c(C(=O)/C=C/c1ccc([N+](=O)[O-])s1)c(C)[n+]2[O-] |  | > 100 | > 100 | 
CC(C)C(=O)c1c(C(F)(F)F)nc2cc(N3CCOCC3)c(N3CCOCC3)cc2[n+]1[O-] | 25 (≈ 11.4 µg/mL) | 8.3 | 17.9 | 
CO[C@H]1/C=C/O[C@@]2(C)Oc3c(C)c(O)c4c(O)c(c(/C=N/N5CCN(C)CC5)c(O)c4c3C2=O)NC(=O)/C(C)=C\C=C\[C@H](C)[C@H](O)[C@@H](C)[C@@H](O)[C@@H](C)[C@H](OC(C)=O)[C@@H]1C [RIFAMPIN] | 0.04 (≈ 0.0329 µg/mL) | 0.02 | 0.03 | MBC [13]: 0.78 µg/mL (≈ 0.948 µM); Ratio [14]: 15.6; MIC [11]: 0.05 µg/mL (≈ 0.0608 µM); Activity (J774 [4]): 80%; MIC [12]: 0.39 µg/mL (≈ 0.474 µM); Activity (J774 [5]): 93%; Activity (J774 [6]): 87%; log reduction in bacterial burden [7]: 0.48; log reduction in bacterial burden [8]: 2.68; log reduction in bacterial burden [9]: 1.73; growth inhibition (GI) [10]: 55%
Cc1ccc2c(c1)[n+]([O-])c(C(=O)/C=C/c1ccc([N+](=O)[O-])o1)c(C)[n+]2[O-] | 50 (≈ 17.8 µg/mL) | 29.7 | 38.1 | 
O=C(c1ccco1)c1c(C(F)(F)F)[n+]([O-])c2cc(Cl)c(N3CCOCC3)cc2[n+]1[O-] | 3.1 (≈ 1.38 µg/mL) | 1.2 | 2.1 | Log reduction in bacterial burden relative to rifampicin [2]: 3; growth inhibition (GI) [3]: >90%; MIC [11]: 2 µg/mL (≈ 4.51 µM); Activity (J774 [4]): 37%; MIC [12]: 0.25 µg/mL (≈ 0.563 µM); Activity (J774 [5]): 88%; log reduction in bacterial burden [7]: 1.68; log reduction in bacterial burden [8]: 2.67; log reduction in bacterial burden [9]: 1.57; growth inhibition (GI) [10]: 61%
